Reference: ChEMBL document CHEMBL3352171, “Synthesis and biological evaluation of andrographolide analogues as anti-cancer agents” (Eur J Med Chem, 2014)
The source made the active and inactive calls. No cut-off for these calls is given here.

Key:
HEK293 [1] = experiment: Induction of apoptosis in HEK293 cells assessed as apoptotic nuclei formation at 5 uM after 48 hrs by DAPI staining based fluorescence microscopy; type: functional, cell-based; settings: Homo sapiens
HEK293 [2] = experiment: Increase in Bax expression in p53 deficient HEK293 cells at LC50 level after 48 hrs by Western blot method; type: functional, cell-based; settings: Homo sapiens
HEK293 [3] = experiment: Induction of cell death in HEK293 cells at 15 to 20 uM after 48 hrs by DAPI staining based fluorescence microscopy; type: functional; settings: Homo sapiens
HEK293 [4] = experiment: Increase in PARP cleavage in p53 deficient HEK293 cells at LC50 level after 48 hrs by Western blot method; type: functional, cell-based; settings: Homo sapiens
[5] = Induction of DNA adduct formation (unknown origin) using guanosine in presence of glacial acetic acid at 75 degC incubated for 12 hrs by TLC method
In short: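 Model reaction of compound with guanosine in glacial acetic acid at 75 °C, heated up to 12 h; adduct sought by TLC and LCMS.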

MCF7 = experiment: Cytotoxicity against human MCF7 cells after 48 hrs by MTT assay; type: functional; settings: MCF7, 48 h, read-out: LC50 (the source's name)
In short: (§1)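 Cells seeded at 10,000 per well and exposed to increasing compound concentrations for 48 h. After a PBS wash, MTT (2.5 mg/mL) was added for 6 h at 37 °C, then detergent (10% NP-40, 4 mM HCl), and absorbance was read at 570 nm. LC50 is the concentration causing 50% cell death. Values are means of three independent experiments.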

HEK293 [6] = experiment: Increase in p53 expression in HEK293 cells at LC50 level after 48 hrs by Western blot method; type: functional, cell-based; settings: Homo sapiens
HEK293 [7] = experiment: Induction of apoptosis in HEK293 cells at 5 uM after 48 hrs by propidium iodide staining based flow cytometry (reference value: 24.26 +/- 0.8%); type: functional, Homo sapiens
HEK293 [8] = experiment: Cytotoxicity against HEK293 cells after 48 hrs by MTT assay; type: functional; settings: Homo sapiens, HEK293, 48 h; read-out: LC50 (the source's name); in short: as §1
[9] = Cytotoxicity against human MCF10A cells after 48 hrs by MTT assay; type: cell-based; settings: mcf-10a; in short: as §1
HEK293 [10] = experiment: Increase in PARP cleavage in HEK293 cells at LC50 level after 48 hrs by Western blot method; type: functional, cell-based; settings: Homo sapiens
[11] = Hydrolysis half life in pH 7.4 PBS buffer assessed as andrographolide formation by HPLC method; type: physicochemical
HEK293 [12] = experiment: Induction of cell cycle arrest in HEK293 cells assessed as accumulation at G1 phase at 10 uM after 48 hrs by propidium iodide staining based flow cytometry (reference value: 53.21 +/- 0.8%); type: functional, Homo sapiens
HEK293 [13] = experiment: Induction of apoptosis in HEK293 cells at 5 to 20 uM after 48 hrs by DAPI staining based fluorescence microscopy; type: functional, cell-based; settings: Homo sapiens
HEK293 [14] = experiment: Induction of cell cycle arrest in HEK293 cells assessed as accumulation at G1 phase at 20 uM after 48 hrs by propidium iodide staining based flow cytometry (reference value: 53.21 +/- 0.8%); type: functional, Homo sapiens
HEK293 [15] = experiment: Induction of apoptosis in HEK293 cells at 20 uM after 48 hrs by propidium iodide staining based flow cytometry (reference value: 24.26 +/- 0.8%); type: functional, Homo sapiens
HEK293 [16] = experiment: Increase in Bax expression in HEK293 cells at LC50 level after 48 hrs by Western blot method; type: functional, cell-based; settings: Homo sapiens
HEK293 [17] = experiment: Induction of cell cycle arrest in HEK293 cells assessed as accumulation at G2/M phase at 10 uM after 48 hrs by propidium iodide staining based flow cytometry (reference value: 2.63 +/- 0.7%); type: functional, Homo sapiens
[18] = Binding affinity to GC-28 DNA (unknown origin) minor groove by DAPI staining based spectrophotometry
In short: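 DAPI–DNA complex fluorescence read at 460 nm emission band; test compound added to the preformed complex and loss of fluorescence followed.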

HEK293 [19] = experiment: Reduction in Bcl-xL expression in p53 deficient HEK293 cells at LC50 level after 48 hrs by Western blot method; type: functional, cell-based; settings: Homo sapiens
HEK293 [20] = experiment: Induction of cell cycle arrest in HEK293 cells assessed as accumulation at S phase at 10 uM after 48 hrs by propidium iodide staining based flow cytometry (reference value: 19.9 +/- 0.5%); type: functional, Homo sapiens
HEK293 [21] = experiment: Reduction in NFkappaB expression in p53 deficient HEK293 cells at LC50 level after 48 hrs by Western blot method; type: functional, cell-based; settings: Homo sapiens
Vero = experiment: Cytotoxicity against african green monkey Vero cells after 48 hrs by MTT assay; type: cell-based; settings: chlorocebus sabaeus; in short: as §1
Calf thymus DNA = experiment: Binding affinity to calf thymus DNA at 3.33 to 20 uM after 2 hrs by UV-visible absorption spectroscopy; type: nucleic-acid assay; settings: Bos taurus
In short: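 CT-DNA at fixed […] in 50 mM Tris-HCl/NaCl pH 7.5, incubated with compound for 2 h at 37 °C, scanned 200–400 nm after dilution. Spectra normalized at 230 nm. Fraction bound q from absorbance near 260 nm; Boltzmann fit, Kb as reciprocal of half-saturation concentration.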

HEK293 [22] = experiment: Induction of apoptosis in HEK293 cells at 20 uM after 48 hrs by propidium iodide staining based flow cytometry relative to untreated control; type: functional, Homo sapiens
HEK293 [23] = experiment: Induction of cell cycle arrest in HEK293 cells assessed as accumulation at G2/M phase at 5 uM after 48 hrs by propidium iodide staining based flow cytometry (reference value: 2.63 +/- 0.7%); type: functional, Homo sapiens
HEK293 [24] = experiment: Induction of apoptosis in HEK293 cells at 15 uM after 48 hrs by propidium iodide staining based flow cytometry (reference value: 24.26 +/- 0.8%); type: functional, Homo sapiens
[25] = target: Nuclear factor NF-kappa-B complex (Homo sapiens) (UniProt Q00653+P19838+Q04206); experiment: Inhibition of NFkappaB (unknown origin) expressed in HEK293 cells assessed as reduction in transcriptional activity after 48 hrs by luciferase reporter gene assay; type: cell-based
Sequence of Nuclear factor NF-kappa-B complex (Homo sapiens) (P19838 whole entry, looked up): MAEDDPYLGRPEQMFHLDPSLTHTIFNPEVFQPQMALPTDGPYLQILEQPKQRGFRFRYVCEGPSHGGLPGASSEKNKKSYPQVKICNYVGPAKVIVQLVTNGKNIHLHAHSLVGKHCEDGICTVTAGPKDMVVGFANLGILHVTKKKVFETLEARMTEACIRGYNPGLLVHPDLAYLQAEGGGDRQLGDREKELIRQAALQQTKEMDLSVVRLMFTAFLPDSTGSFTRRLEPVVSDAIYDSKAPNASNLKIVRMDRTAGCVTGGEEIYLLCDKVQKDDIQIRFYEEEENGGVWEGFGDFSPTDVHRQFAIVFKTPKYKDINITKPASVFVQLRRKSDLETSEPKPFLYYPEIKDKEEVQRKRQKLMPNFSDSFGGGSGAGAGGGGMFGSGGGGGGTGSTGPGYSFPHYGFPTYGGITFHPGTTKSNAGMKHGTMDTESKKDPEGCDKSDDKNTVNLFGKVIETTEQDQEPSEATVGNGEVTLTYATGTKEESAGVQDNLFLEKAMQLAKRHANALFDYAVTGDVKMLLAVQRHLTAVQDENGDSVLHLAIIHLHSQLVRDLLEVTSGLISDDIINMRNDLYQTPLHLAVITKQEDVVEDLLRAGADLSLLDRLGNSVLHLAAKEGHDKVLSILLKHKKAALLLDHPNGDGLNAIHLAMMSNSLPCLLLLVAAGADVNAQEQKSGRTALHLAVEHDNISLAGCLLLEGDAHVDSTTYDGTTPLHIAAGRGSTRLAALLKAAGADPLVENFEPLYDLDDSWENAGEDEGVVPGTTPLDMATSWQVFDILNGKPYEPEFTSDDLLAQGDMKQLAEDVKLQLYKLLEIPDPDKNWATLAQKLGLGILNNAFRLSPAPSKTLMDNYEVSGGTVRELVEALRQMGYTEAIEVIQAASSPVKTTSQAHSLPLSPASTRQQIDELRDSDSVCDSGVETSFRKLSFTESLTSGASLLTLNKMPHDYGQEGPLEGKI
Sequence of Nuclear factor NF-kappa-B complex (Homo sapiens) (Q00653 whole entry, looked up): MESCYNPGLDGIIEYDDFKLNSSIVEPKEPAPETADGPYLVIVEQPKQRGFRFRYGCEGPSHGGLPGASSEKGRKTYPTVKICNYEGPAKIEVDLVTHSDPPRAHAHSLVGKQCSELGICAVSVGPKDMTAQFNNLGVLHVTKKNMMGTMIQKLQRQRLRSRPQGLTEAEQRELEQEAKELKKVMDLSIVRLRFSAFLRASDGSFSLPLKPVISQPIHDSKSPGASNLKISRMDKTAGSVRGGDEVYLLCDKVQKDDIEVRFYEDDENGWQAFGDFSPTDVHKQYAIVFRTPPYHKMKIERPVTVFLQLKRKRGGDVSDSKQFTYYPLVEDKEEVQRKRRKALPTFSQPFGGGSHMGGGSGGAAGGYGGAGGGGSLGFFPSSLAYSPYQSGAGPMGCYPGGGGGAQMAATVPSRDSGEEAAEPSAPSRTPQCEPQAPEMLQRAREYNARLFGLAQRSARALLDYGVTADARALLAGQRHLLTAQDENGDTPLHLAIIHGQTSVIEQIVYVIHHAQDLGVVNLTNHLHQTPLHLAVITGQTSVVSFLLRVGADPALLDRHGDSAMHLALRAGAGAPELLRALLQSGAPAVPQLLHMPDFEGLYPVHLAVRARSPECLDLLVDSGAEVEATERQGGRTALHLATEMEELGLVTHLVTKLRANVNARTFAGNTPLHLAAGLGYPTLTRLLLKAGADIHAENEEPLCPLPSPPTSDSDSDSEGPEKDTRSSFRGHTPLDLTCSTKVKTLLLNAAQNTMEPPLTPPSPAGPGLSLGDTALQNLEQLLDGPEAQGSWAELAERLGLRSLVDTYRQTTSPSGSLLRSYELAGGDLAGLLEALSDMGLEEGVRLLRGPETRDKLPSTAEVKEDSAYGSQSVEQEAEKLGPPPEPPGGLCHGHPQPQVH
Sequence of Nuclear factor NF-kappa-B complex (Homo sapiens) (Q04206 whole entry, looked up): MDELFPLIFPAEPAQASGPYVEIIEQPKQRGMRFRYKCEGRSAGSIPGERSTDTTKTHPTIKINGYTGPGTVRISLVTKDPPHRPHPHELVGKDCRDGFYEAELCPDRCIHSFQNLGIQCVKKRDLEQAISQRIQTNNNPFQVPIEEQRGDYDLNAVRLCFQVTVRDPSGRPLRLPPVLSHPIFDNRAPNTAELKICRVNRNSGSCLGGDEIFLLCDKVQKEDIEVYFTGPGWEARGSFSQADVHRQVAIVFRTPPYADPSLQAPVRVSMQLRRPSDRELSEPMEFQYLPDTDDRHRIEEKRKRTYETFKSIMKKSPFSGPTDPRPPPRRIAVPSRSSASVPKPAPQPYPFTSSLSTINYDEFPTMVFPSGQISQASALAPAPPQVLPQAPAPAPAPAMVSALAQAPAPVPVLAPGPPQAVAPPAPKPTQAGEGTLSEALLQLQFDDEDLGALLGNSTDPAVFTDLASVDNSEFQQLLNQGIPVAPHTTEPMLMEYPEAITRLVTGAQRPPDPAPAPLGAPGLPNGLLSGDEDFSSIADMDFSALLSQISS
In short: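 HEK-293 at 70% confluence transfected by calcium phosphate with NF-kB luciferase ([…]) and b-Gal ([…]) plasmids, 6–8 h, then fresh serum medium 12 h; treated 48 h, lysed, luciferase read and normalized to b-galactosidase. Three independent experiments.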

HEK293 [26] = experiment: Induction of cell cycle arrest in HEK293 cells assessed as accumulation at S phase at 15 uM after 48 hrs by propidium iodide staining based flow cytometry (reference value: 19.9 +/- 0.5%); type: functional, Homo sapiens
HEK293 [27] = experiment: Induction of apoptosis in HEK293 cells at 10 uM after 48 hrs by propidium iodide staining based flow cytometry (reference value: 24.26 +/- 0.8%); type: functional, Homo sapiens
Bos taurus = species on record: Bos taurus; experiment: Induction of conformational changes in calf thymus DNA assessed as B-DNA conformation changes at 100 uM after 2 hrs by CD spectroscopy
HEK293 [28] = experiment: Induction of cell cycle arrest in HEK293 cells assessed as accumulation at G2/M phase at 15 uM after 48 hrs by propidium iodide staining based flow cytometry (reference value: 2.63 +/- 0.7%); type: functional, Homo sapiens
HEK293 [29] = experiment: Induction of cell cycle arrest in HEK293 cells assessed as accumulation at G1 phase at 5 uM after 48 hrs by propidium iodide staining based flow cytometry (reference value: 53.21 +/- 0.8%); type: functional, Homo sapiens

In the case of `C=C1CC[C@@H]2[C@](C)(CO)[C@H](O)CC[C@@]2(C)[C@@H]1C/C=C1/C(=O)OC[C@H]1OC(=O)CI`, the Activity (HEK293 [1]) is reported as “Active”, the Activity (HEK293 [2]) is reported as “inactive” and the Activity (HEK293 [3]) is reported as “Active”. The Activity (HEK293 [4]) was “inactive”, the Activity [5] was “inactive” and the CC50 (MCF7) was 6 µM. The Activity (HEK293 [6]) was “Active”, the Activity (HEK293 [7]) was 43.09% and the CC50 (HEK293 [8]) was 8 µM. For the same compound, the LC50 [9] was over 40 µM, the Activity (HEK293 [10]) was “Active” and the t1/2 [11] was 35 min. The Activity (HEK293 [12]) was 15.6%, the Activity (HEK293 [13]) was “Dose-dependent effect” and the Activity (HEK293 [14]) was 7.96%. For the same compound, the Activity (HEK293 [15]) was 89.69%, the Activity (HEK293 [16]) was “Active” and the Activity (HEK293 [17]) was 2.74%. The Activity [18] was “Active”, the Activity (HEK293 [19]) was “inactive” and the Activity (HEK293 [20]) was 7.57%. For the same compound, the Activity (HEK293 [21]) was “inactive”, the LC50 (Vero) was 45 µM and the Kb (Calf thymus DNA) was 2.5 ×10⁵ /M. For the same compound, the “fold change (FC)” value (HEK293 [22]) was over 5, the Activity (HEK293 [23]) was 2.14% and the Activity (HEK293 [24]) was 78.5%. The inhibition [25] was “Dose-dependent effect”, the Activity (HEK293 [26]) was 5.67% and the Activity (HEK293 [27]) was 74.03%. For the same compound, the Activity (Bos taurus) was “inactive”, the Activity (HEK293 [28]) was 1.28% and the Activity (HEK293 [29]) was 24.77%.
